Reference: ChEMBL document CHEMBL4024748, “Development of Potent Type I Protein Arginine Methyltransferase (PRMT) Inhibitors of Leukemia Cell Proliferation” (J Med Chem, 2017)
Values belong to the molecule of their own block, whether it stands above or below them. Active and inactive are the calls of the source. No cut-off for these calls is given here.

Assays:
[1] = target: Protein arginine N-methyltransferase 1 (Rattus norvegicus) (UniProt Q63009); test: Inhibition of rat His-tagged PRMT1 (11 to 353 residues) expressed in Escherichia coli BL21(DE3) at 100 uM using biotinylated H4 peptide (1 to 21 residues) as substrate by TR-FRET assay
Summary of the method: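 Single-point screen at 100 µM. His6-rPRMT1(11–353) expressed in E. coli BL21(DE3) and purified by Ni affinity then gel filtration. Biotinylated H4(1–21) methylated, then product detected with Eu-labelled anti-H4R3me2a antibody plus ULight-streptavidin by TR-FRET. Percent inhibition read.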

[2] = target: Protein arginine N-methyltransferase 1 (Rattus norvegicus, UniProt Q63009); test: Inhibition of rat His-tagged PRMT1 (11 to 353 residues) expressed in Escherichia coli BL21(DE3) using biotinylated H4 peptide (1 to 21 residues) as substrate preincubated for 15 mins followed by substrate addition measured after 60 mins in presence of [3H]SAM by microbeta counting method
Summary of the method: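 Radiometric assay in modified Tris buffer. His6-rPRMT1(11–353) preincubated with compound 15 min at RT, then substrate and [3H]-SAM added. Reaction 60 min at RT, stopped with cold stop solution, transferred to Flashplate for 60 min, washed with water/0.1% Tween-20, counted on Microbeta. IC50 from curve fit.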

[3] = target: Protein arginine N-methyltransferase 1 (Rattus norvegicus) (UniProt Q63009); test: Binding affinity to rat His-tagged PRMT1 (11 to 353 residues) expressed in Escherichia coli BL21(DE3) at 200 uM by 1D 1H CPMG-NMR spectroscopic method
Summary of the method: (§1)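 Rat PRMT1 (11–353), N-His6, expressed in E. coli BL21(DE3) with 0.4 mM IPTG at 16°C. Purified by Ni affinity and Superdex200. NMR used 5 µM PRMT1 in phosphate buffer pH 7.4 (20 mM NaH2PO4, 20 mM Na2HPO4, 100 mM NaCl) in D2O. Ligand at 200 µM in 5% DMSO-d6. CPMG run with 5, 2 and 1 µM PRMT1, plus STD.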

[4] = target: Protein arginine N-methyltransferase 1 (Rattus norvegicus) (UniProt Q63009); test: Binding affinity to rat His-tagged PRMT1 (11 to 353 residues) expressed in Escherichia coli BL21(DE3) at 200 uM by STD-NMR spectroscopic method; summary of the method: as §1
MV4-11 [5] = test: Cytotoxicity against human MV4-11 cells assessed as decrease in cell viability at 6.25 to 12.5 uM after 96 hrs by Cell-Titer Glo assay; format: functional, cell-based
Summary of the method: (§2)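 Cells kept at 37°C, 5% CO2, exposed to compound or DMSO control for 96 h. Viability read by CellTiter-Glo luminescence after 2 min shaking to lyse and 10 min at room temperature. Triplicate wells, normalised to control cells. For long-term growth, log-phase seeding densities; cells counted and replated to the starting density with fresh compound on days 4 and 8.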

[6] = target: Protein arginine N-methyltransferase 1 (Homo sapiens) (UniProt Q99873); test: Inhibition of PRMT1 in human MV411 cells assessed as reduction in arginine methylation after 48 hrs by Western blot analysis; format: cell-based
Summary of the method: (§3)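 MV4-11 cells treated with compound for 48 h. ADMA, SDMA and H4R3me2a read by western blot. Blots blocked in 5% nonfat milk in PBST, primary antibodies overnight at 4°C, HRP anti-rabbit secondary at 1:10000 for 1 h.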

MV4-11 [7] = test: Cell cycle arrest in human MV4-11 cells assessed as accumulation at G1 phase at 1.67 to 15 uM after 72 hrs by propidium iodide staining-based flow cytometry; format: functional
Summary of the method: (§4)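 MV4-11 cells in 6-well plates with compound or DMSO control, harvested at 72 h. Fixed overnight in 70% ethanol at 4°C, washed with PBS, stained 30 min at room temperature with propidium iodide/RNase buffer, analysed by flow cytometry. Mean ± SD of three replicates.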

MV4-11 [8] = test: Induction of apoptosis in human MV4-11 cells up to 15 uM after 96 hrs by annexin V-FITC/propidium iodide staining-based flow cytometric method; format: functional, cell-based
Summary of the method: (§5)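 MV4-11 cells in 6-well plates with compound or DMSO control, harvested at 96 h. Stained with an Annexin V-FITC apoptosis detection kit and analysed by flow cytometry. Mean ± SD of three replicates.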

MV4-11 [9] = test: Downregulation of HOXA9 mRNA levels in human MV4-11 cells up to 15 uM by qRT-PCR analysis; format: functional, cell-based
Summary of the method: (§6)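 MV4-11 cells treated with compound. mRNA measured by SYBR Green qRT-PCR with B2M as internal control. Fold change from ΔΔCt. Samples run in triplicate, mean ± SD.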

MV4-11 [10] = test: Downregulation of HOXA10 mRNA levels in human MV4-11 cells up to 15 uM by qRT-PCR analysis; format: functional, cell-based; summary of the method: as §6
MV4-11 [11] = test: Downregulation of MEIS1 mRNA levels in human MV4-11 cells up to 15 uM by qRT-PCR analysis; format: functional, cell-based; summary of the method: as §6
KOPN-8 = test: Cytotoxicity against human KOPN8 cells assessed as decrease in cell viability after 96 hrs by Cell-Titer Glo assay; format: functional, cell-based; summary of the method: as §2
KMS-11 = test: Cytotoxicity against human KMS11 cells assessed as decrease in cell viability after 96 hrs by Cell-Titer Glo assay; format: functional, cell-based; summary of the method: as §2
THP-1 = test: Cytotoxicity against human THP1 cells assessed as decrease in cell viability after 96 hrs by Cell-Titer Glo assay; format: functional, cell-based; summary of the method: as §2
RS4-11 = test: Cytotoxicity against human RS4:11 cells assessed as decrease in cell viability after 96 hrs by Cell-Titer Glo assay; format: functional, cell-based; summary of the method: as §2
RCH-ACV = test: Cytotoxicity against human RCH-ACV cells assessed as decrease in cell viability after 96 hrs by Cell-Titer Glo assay; format: functional, cell-based; summary of the method: as §2
REH = test: Cytotoxicity against human REH cells assessed as decrease in cell viability after 96 hrs by Cell-Titer Glo assay; format: functional, cell-based; summary of the method: as §2
U-937 = test: Cytotoxicity against human U937 cells assessed as decrease in cell viability after 96 hrs by Cell-Titer Glo assay; format: functional, cell-based; summary of the method: as §2
MRC5 = test: Cytotoxicity against human MRC5 cells assessed as decrease in cell viability at 6.25 to 25 uM after 96 hrs by Cell-Titer Glo assay; format: cell-based; conditions: mrc5, 96 h
Summary of the method: (§7)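 Normal HUV-EC-C, MRC-5 and RCTEC cells at 37°C, 5% CO2, given compound or DMSO control for 96 h. Viability by CellTiter-Glo luminescence after 2 min shaking and 10 min at room temperature. Triplicate wells, normalised to control cells.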

[12] = Cytotoxicity against human RCTEC cells assessed as decrease in cell viability at 6.25 to 25 uM after 96 hrs by Cell-Titer Glo assay; format: cell-based; summary of the method: as §7
[13] = Cytotoxicity against human HUV-EC-C cells assessed as decrease in cell viability at 6.25 to 25 uM after 96 hrs by Cell-Titer Glo assay; format: cell-based; summary of the method: as §7
MV4-11 [14] = test: Antiproliferative activity against human MV4-11 cells assessed as decrease in cell viability at 0.1 to 1000 uM by Cell-Titer Glo assay; format: functional, cell-based; conditions: TDE = time-dependent effect; summary of the method: as §2
MV4-11 [15] = test: Antiproliferative activity against human MV4-11 cells assessed as decrease in cell viability measured at day 12 by Cell-Titer Glo assay; format: functional, cell-based; conditions: MV4-11, 288 h; summary of the method: as §2
[16] = target: Protein arginine N-methyltransferase 1 (Homo sapiens) (UniProt Q99873); test: Inhibition of PRMT1 in human MV411 cells assessed as reduction in ADMA levels after 48 hrs by Western blot analysis; format: cell-based; summary of the method: as §3
[17] = target: Protein arginine N-methyltransferase 1 (Homo sapiens) (UniProt Q99873); test: Inhibition of PRMT1 in human MV411 cells assessed as increase in SDMA levels after 48 hrs by Western blot analysis; format: cell-based; summary of the method: as §3
MV4-11 [18] = test: Cell cycle arrest in human MV4-11 cells assessed as accumulation at G1 phase after 72 hrs by propidium iodide staining-based flow cytometry; format: functional; summary of the method: as §4
MV4-11 [19] = test: Induction of apoptosis in human MV4-11 cells after 96 hrs by annexin V-FITC/propidium iodide staining-based flow cytometric method; format: functional, cell-based; summary of the method: as §5
MV4-11 [20] = test: Downregulation of HOXA9 mRNA levels in human MV4-11 cells by qRT-PCR analysis; format: functional, cell-based; summary of the method: as §6
MV4-11 [21] = test: Downregulation of HOXA10 mRNA levels in human MV4-11 cells by qRT-PCR analysis; format: functional, cell-based; summary of the method: as §6
MV4-11 [22] = test: Downregulation of MEIS1 mRNA levels in human MV4-11 cells by qRT-PCR analysis; format: functional, cell-based; summary of the method: as §6
MV4-11 [23] = test: Upregulation of MNDA mRNA levels in human MV4-11 cells by qRT-PCR analysis; format: functional, cell-based
Summary of the method: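 Treated MV4-11 cells analysed by SYBR Green qRT-PCR, with B2M as internal control. Fold change calculated by the ΔΔCt method. Samples run in triplicate and reported as mean ± SD.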

[24] = target: Protein arginine N-methyltransferase 1 (Homo sapiens) (UniProt Q99873); test: Inhibition of PRMT1 in human MV411 cells assessed as reduction in H4R3me2a levels after 48 hrs by Western blot analysis; format: cell-based; summary of the method: as §3

Chain of Protein arginine N-methyltransferase 1 (Rattus norvegicus) (Q63009 whole entry, looked up, the tested form may be a part): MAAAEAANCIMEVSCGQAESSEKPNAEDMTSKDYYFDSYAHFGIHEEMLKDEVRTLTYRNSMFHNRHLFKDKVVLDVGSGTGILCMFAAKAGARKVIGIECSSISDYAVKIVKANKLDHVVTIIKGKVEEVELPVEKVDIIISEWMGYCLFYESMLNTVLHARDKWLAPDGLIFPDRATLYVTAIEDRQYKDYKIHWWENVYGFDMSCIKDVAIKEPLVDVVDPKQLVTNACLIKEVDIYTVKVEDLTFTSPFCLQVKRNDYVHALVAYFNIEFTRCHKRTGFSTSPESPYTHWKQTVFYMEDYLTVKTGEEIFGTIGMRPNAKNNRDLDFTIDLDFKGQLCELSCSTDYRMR
Chain of Protein arginine N-methyltransferase 1 (Q63009 whole entry, the tested form may be a part): as the sequence (Q63009 whole entry, looked up, the tested form may be a part) above
Chain of Protein arginine N-methyltransferase 1 (Homo sapiens) (Q99873 whole entry, looked up): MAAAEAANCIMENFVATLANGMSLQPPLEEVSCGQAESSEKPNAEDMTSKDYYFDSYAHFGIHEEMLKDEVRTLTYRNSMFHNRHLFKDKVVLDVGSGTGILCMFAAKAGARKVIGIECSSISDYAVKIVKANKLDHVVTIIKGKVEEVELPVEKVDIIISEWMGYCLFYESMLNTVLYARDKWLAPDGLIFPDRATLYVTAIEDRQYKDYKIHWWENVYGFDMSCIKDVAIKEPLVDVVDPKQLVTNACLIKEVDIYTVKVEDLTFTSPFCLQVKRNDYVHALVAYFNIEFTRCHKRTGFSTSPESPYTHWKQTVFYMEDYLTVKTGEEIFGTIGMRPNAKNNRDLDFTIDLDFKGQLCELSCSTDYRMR

SMILES: COc1ccc(N(C(=O)C2CCCCC2)S(=O)(=O)c2ccccc2)cc1
inhibition [1]: > 80%

SMILES: CN(C)CCNCc1ccccc1Sc1ccccc1F
IC50 [2]: 45 µM

SMILES: CCOC(=O)c1c2c3ccccc3c3ccccc3c2cc2[n+]1CCc1ccccc1-2
IC50 [2]: 53 µM
inhibition [1]: > 80%

SMILES: CN(C)CCNC(=O)c1ccccc1Sc1cccc2ccccc12
IC50 [2]: > 200 µM

SMILES: CCCNCc1cc(Br)cc(Br)c1OC
inhibition [1]: > 80%

SMILES: CN(C)CCNC(=O)c1ccccc1Sc1ccccc1F
IC50 [2]: > 200 µM

SMILES: Cc1ccc(-c2cc(CC(=O)c3c(O)cc(O)cc3O)n[nH]2)cc1
IC50 [2]: 49 µM
inhibition [1]: > 80%

SMILES: CN(C)CCNC(=O)c1ccccc1Sc1ccccc1Cl
IC50 [2]: > 50 µM

SMILES: CN(C)CCNCc1ccccc1Sc1cccc2ccccc12
IC50 [2]: 34 µM

SMILES: c1ccc(COc2cccc(CNCC3CCNCC3)c2)cc1
IC50 [2]: 147 µM
inhibition [1]: > 80%

SMILES: C=CCOc1ccc(CNCCc2ccc(S(N)(=O)=O)cc2)cc1
IC50 [2]: 85 µM
inhibition [1]: > 80%

Now from value to molecule, other results behind:

IC50 [2]: 54 µM
SMILES: CN(C)CCNCc1ccccc1Sc1ccccc1Cl

IC50 [2]: 0.39 µM
SMILES: CN(C)CCN(C)Cc1ccccc1Sc1ccccc1Cl

IC50 [2]: 3 µM
inhibition [1]: > 80%
Activity [3]: Active
Activity [4]: Active
SMILES: CN(C)CCN(C)Cc1ccccc1Sc1cccc2ccccc12

IC50 [2]: > 50 µM
SMILES: CN(C)CCNC(=O)c1ccccc1Sc1ccccc1

IC50 [2]: 3.6 µM
SMILES: CN(C)CCN(C)Cc1ccccc1Sc1ccccc1

IC50 [2]: 0.71 µM
SMILES: CN(C)CCN(C)Cc1ccccc1Sc1ccccc1F

IC50 [2]: > 50 µM
inhibition [6]: inactive
SMILES: CN(C)CCNCc1ccccc1Sc1ccccc1
Activity (MV4-11 [5]): inactive
Activity (MV4-11 [7]): inactive
Activity (MV4-11 [8]): inactive
Activity (MV4-11 [9]): inactive
Activity (MV4-11 [10]): inactive
Activity (MV4-11 [11]): inactive

IC50 [2]: 0.006 µM
Activity [3]: Active
Activity [4]: Active
IC50 (MV4-11 [15]): 1.08 µM
inhibition [16]: Dose-dependent effect
inhibition [17]: Dose-dependent effect
inhibition [24]: Dose-dependent effect
SMILES: CNCCN(C)Cc1ccccc1Sc1ccccc1Cl
Activity (KOPN-8): Dose-dependent effect
Activity (KMS-11): Dose-dependent effect
Activity (THP-1): Dose-dependent effect
Activity (RS4-11): Dose-dependent effect
Activity (RCH-ACV): Dose-dependent effect
Activity (REH): Dose-dependent effect
Activity (U-937): Dose-dependent effect
Activity (MV4-11 [5]): Active
Activity (MRC5): Non-Toxic
Activity [12]: Non-Toxic
Activity [13]: Non-Toxic
Activity (MV4-11 [14]): Tde
Activity (MV4-11 [18]): Dose-dependent effect
Activity (MV4-11 [19]): Dose-dependent effect
Activity (MV4-11 [20]): Dose-dependent effect
Activity (MV4-11 [21]): Dose-dependent effect
Activity (MV4-11 [22]): Dose-dependent effect
Activity (MV4-11 [23]): Active
